The term pIC50 denotes the negative decadic logarithm of the IC50, by convention in mol/L. By inhibition in vivo is commonly meant the relative decrease from the control value, in per cent. By AUC(0-t) is commonly meant exposure summed from dosing to a finite time, without extrapolation to infinity. One may read the bioavailability as the share of a dose that reaches the circulation, judged against a reference dose that is usually intravenous. By inhibition is commonly meant the change of the read-out against control, counted positive when it falls. Broadly, the CL/F is clearance divided by bioavailability, as obtained after extravascular dosing. For orientation: Cmax means the highest concentration seen after dosing.

In data set [1] the target is 11-beta-hydroxysteroid dehydrogenase 1 (Mus musculus, UniProt P50172). Kind of data set: Inhibition of mouse 11beta-HSD1 expressed in CHO cells after 3 hrs by HTRF cortisol assay. Format: cell-based. A general note: TR-FRET usually uses a lanthanide donor and a delayed reading to cut background.
Sequence of 11-beta-hydroxysteroid dehydrogenase 1 (Mus musculus, UniProt P50172) (P50172 whole entry): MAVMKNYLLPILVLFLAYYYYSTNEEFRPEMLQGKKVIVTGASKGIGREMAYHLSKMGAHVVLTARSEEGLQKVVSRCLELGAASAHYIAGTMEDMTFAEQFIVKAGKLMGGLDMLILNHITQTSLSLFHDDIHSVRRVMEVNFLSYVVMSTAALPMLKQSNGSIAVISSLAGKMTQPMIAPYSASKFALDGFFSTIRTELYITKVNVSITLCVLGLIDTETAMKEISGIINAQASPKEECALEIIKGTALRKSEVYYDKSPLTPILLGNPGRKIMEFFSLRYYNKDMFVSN
The target in data set [2] is 11-beta-hydroxysteroid dehydrogenase 1 (Homo sapiens, UniProt P28845). The data set can be described thus: Inhibition of human 11beta-HSD1 expressed in CHO cells after 3 hrs by HTRF cortisol assay. It counts as cell-based.
Sequence of 11-beta-hydroxysteroid dehydrogenase 1 (Homo sapiens, UniProt P28845) (P28845 whole entry): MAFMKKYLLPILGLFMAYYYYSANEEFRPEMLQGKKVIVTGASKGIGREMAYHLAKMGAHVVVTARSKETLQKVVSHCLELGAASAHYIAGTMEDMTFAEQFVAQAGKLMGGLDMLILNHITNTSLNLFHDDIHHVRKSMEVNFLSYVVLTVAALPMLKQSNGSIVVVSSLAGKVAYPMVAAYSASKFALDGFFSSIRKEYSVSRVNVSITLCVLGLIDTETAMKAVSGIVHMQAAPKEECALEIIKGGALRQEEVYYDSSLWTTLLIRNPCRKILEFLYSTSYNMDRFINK
The test system of data set [3] is Mus musculus. Kind of data set: Antidiabetic activity in KKAy mouse assessed as reduction of AUC of plasma glucose level at 100 mg/kg, po qd for 18 days by oral glucose tolerance test relative to control. Set-up: scale not given: the % may be the effect or the level left. It counts as functional.
The test system of data set [4] is Cynomolgus monkey. The data set can be described thus: In vivo inhibition of 11beta-HSD1 in cynomolgus monkey lnguinal fat pad assessed as cortisol product at 20 mg/kg, po after 2 hrs by ELISA. It counts as functional. The settings on record: Macaca fascicularis. In general terms: An ELISA detects its analyte on a solid surface through an enzyme-linked reagent.

Data set [5] is described as follows: AUC (0 to 8 hrs) in po dosed rat. It counts as ADME, organism-based. The arrangement: time < 8 hr, route oral. Conditions: plasma. The gist of the method:
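Rats dosed orally; plasma exposure expressed as AUC over 0–8 h.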

Data set [6] concerns Mus musculus. Kind of data set: In vivo inhibition of 11beta-HSD1 in C57/BL6 mouse lnguinal fat pad assessed as cortisol product at 40 mg/kg, po after 2 hrs by ELISA. It counts as functional. The settings on record: C57Bl/6, Fat pad.
Data set [7] can be described thus: Oral bioavailability in po dosed rat. It counts as ADME, organism-based. Conditions: in vivo.
The target of another data set is CYP2C19 (Homo sapiens, UniProt P33261). Kind of data set: Inhibition of CYP2C19 at 10 uM. Format: ADME.
Sequence of CYP2C19 (P33261 whole entry): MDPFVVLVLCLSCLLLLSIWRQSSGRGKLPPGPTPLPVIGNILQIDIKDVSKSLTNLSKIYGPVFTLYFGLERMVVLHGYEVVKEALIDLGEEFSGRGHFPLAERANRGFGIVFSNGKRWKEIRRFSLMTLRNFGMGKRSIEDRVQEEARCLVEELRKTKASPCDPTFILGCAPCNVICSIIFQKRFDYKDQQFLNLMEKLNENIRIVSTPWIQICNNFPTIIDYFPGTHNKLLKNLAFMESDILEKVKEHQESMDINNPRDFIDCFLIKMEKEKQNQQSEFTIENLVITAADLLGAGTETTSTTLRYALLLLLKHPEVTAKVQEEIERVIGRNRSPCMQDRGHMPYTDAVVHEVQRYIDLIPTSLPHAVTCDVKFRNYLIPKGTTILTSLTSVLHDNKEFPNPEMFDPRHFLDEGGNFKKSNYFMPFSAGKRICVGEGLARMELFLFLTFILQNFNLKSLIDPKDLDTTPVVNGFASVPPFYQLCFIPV
Data set [8] is described as follows: Metabolic stability in human liver microsomes after 30 mins. Format: ADME, Microsome. The settings on record: read-out: Stability. (Microsomes from liver hold many membrane-bound enzymes, among them those of drug oxidation.)
The target in another data set is CYP3A4 (Homo sapiens, UniProt P08684). Kind of data set: Inhibition of CYP3A4 at 10 uM. It counts as ADME.
Sequence of CYP3A4 (P08684 whole entry): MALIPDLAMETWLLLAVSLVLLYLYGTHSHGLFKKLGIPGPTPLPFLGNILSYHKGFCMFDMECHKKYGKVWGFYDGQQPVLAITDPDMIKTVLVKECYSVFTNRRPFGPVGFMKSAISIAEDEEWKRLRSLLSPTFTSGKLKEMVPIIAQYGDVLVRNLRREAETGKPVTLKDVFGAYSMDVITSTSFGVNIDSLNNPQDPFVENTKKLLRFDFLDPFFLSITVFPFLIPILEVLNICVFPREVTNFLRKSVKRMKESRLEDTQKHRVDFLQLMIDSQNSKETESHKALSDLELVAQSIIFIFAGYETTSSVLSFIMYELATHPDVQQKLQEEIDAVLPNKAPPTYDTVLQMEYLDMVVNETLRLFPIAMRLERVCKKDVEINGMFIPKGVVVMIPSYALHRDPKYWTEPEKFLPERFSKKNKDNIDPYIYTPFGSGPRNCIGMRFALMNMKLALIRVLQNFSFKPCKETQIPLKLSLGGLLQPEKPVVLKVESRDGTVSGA
A further data set addresses CYP2D6 (Homo sapiens, UniProt P10635). The data set can be described thus: Inhibition of CYP2D6 at 10 uM. Format: ADME.
In data set [9] the test system is Mus musculus. The data set can be described thus: Antidiabetic activity in KKAy mouse assessed as reduction of non-fasting plasma glucose level at 100 mg/kg, po qd for 18 days relative to control. Format: functional. The arrangement: scale not given: the % may be the effect or the level left. A digest of the protocol: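 KKAy mice dosed orally at 100 mg/kg for 18 days alongside vehicle-treated controls; non-fasting blood glucose measured after 18 days; n = 7 mice/group, means ± SEM.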

Data set [10] concerns the target Voltage-gated inwardly rectifying potassium channel KCNH2 (Homo sapiens, UniProt Q12809). The data set can be described thus: Binding affinity to human ERG.
The subject of data set [11] is Cynomolgus monkey. The data set can be described thus: In vivo inhibition of 11beta-HSD1 in cynomolgus monkey liver assessed as cortisol product at 20 mg/kg, po after 2 hrs by ELISA. Conditions: Macaca fascicularis. It counts as functional.
The target of the next data set is T1, CYP1A2 (Homo sapiens, UniProt P05177).
T1 sequence (P05177 whole entry): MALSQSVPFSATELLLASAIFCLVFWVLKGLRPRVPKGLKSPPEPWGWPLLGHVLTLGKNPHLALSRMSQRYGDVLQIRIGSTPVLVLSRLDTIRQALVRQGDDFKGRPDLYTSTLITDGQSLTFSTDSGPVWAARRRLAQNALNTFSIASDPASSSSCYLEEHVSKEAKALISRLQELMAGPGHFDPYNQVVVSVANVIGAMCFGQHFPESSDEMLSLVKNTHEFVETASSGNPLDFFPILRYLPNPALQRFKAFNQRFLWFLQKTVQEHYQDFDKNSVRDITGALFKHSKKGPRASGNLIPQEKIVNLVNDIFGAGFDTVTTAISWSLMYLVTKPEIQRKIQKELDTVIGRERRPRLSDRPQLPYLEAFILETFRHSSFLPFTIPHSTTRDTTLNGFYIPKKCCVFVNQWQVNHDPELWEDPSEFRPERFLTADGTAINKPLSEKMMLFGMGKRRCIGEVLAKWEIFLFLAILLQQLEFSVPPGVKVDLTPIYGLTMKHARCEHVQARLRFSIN
The data set can be described thus: Inhibition of CYP1A2 at 10 uM. It counts as ADME.

Data set [12] has as its system Mus musculus. The data set can be described thus: In vivo inhibition of 11beta-HSD1 in C57Bl/6 mouse liver assessed as cortisol product at 40 mg/kg, po after 2 hrs by ELISA. Format: functional. Conditions: C57Bl/6, 2 h.
Data set [13] in a line: Clearance in po dosed rat. Format: ADME, organism-based. Conditions: in vivo.
Data set [14] has as its target T2, 11-beta-hydroxysteroid dehydrogenase type 2 (Homo sapiens) (UniProt P80365).
T2 sequence (whole entry): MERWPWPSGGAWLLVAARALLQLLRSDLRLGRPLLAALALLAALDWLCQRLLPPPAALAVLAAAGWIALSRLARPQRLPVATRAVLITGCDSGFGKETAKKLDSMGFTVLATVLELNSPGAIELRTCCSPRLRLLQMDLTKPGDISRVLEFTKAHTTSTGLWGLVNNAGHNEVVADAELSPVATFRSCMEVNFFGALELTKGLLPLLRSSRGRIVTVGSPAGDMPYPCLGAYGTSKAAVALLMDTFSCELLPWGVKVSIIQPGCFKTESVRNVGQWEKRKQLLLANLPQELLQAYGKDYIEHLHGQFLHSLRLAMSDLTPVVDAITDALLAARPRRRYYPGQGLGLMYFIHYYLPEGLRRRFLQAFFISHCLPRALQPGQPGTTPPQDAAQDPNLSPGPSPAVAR
The data set can be described thus: Inhibition of human 11beta-HSD2 expressed in HEK293 cells at 10 uM after 24 hrs by HTRF cortisol assay. It counts as cell-based.

Data set [15] can be described thus: Cmax in po dosed rat. It counts as ADME, organism-based. Set-up: route oral. The settings on record: in vivo.

pIC50: −log10 of the molar value.

Sequence of CYP2D6 (P10635 whole entry): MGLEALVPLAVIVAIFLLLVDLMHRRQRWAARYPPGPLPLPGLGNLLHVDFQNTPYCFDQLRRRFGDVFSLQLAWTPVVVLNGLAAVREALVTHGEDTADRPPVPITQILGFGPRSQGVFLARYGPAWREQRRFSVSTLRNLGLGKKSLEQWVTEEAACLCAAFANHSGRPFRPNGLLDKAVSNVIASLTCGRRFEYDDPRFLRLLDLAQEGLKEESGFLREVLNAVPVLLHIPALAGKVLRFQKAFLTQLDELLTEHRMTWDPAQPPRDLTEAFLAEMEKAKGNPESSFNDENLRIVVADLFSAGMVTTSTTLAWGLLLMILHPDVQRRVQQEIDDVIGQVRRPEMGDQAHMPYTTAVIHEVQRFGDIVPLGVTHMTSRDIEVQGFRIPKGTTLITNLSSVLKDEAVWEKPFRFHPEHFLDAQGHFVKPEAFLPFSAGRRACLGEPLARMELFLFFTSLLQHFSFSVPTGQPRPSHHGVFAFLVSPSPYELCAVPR
Sequence of Voltage-gated inwardly rectifying potassium channel KCNH2 (Q12809 whole entry): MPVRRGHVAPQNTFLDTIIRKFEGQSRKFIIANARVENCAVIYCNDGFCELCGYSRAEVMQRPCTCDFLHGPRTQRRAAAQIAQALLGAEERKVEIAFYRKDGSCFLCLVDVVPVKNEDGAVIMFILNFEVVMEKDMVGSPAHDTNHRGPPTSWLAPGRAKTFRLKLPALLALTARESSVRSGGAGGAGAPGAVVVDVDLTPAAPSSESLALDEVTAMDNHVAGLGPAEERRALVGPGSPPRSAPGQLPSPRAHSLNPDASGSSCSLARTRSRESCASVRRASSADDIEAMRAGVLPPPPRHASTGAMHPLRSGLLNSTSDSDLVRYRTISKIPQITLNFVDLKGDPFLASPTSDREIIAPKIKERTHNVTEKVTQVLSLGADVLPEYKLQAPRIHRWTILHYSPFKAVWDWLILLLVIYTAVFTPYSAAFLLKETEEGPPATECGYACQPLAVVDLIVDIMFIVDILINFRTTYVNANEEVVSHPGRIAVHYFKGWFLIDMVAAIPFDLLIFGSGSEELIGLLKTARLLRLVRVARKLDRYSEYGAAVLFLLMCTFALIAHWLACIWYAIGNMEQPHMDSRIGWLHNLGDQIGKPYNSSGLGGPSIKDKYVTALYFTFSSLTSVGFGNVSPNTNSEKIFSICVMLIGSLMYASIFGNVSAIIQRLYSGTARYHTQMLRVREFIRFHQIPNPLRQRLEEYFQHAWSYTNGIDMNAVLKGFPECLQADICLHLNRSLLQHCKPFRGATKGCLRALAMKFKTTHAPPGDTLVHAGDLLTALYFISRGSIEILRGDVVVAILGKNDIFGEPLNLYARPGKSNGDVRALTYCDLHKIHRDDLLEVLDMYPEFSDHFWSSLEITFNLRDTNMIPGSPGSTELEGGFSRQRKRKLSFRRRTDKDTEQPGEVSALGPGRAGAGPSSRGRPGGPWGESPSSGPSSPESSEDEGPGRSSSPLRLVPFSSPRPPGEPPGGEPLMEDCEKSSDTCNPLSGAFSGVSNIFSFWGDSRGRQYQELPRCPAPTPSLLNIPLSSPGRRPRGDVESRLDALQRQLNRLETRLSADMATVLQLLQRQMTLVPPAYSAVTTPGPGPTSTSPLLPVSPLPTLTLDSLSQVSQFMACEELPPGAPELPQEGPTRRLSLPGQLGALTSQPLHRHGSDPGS

For `NC(=O)C12CC3CC(C1)C(NC(=O)C1SCCN1S(=O)(=O)c1cccc(F)c1)C(C3)C2` (stereo unspecified), the pIC50 in data set [1] was 7.12.
In data set [2], `NC(=O)C12CC3CC(C1)C(NC(=O)C1SCCN1S(=O)(=O)c1ccccc1F)C(C3)C2` (stereo in doubt; 8g (Z)) gave a pIC50 of 5.10.
With `NC(=O)C12CC3CC(C1)C(NC(=O)C1SCCN1S(=O)(=O)c1ccccc1F)C(C3)C2` (stereo in doubt; 8g), the pIC50 in [1] and in data set [2] was 8.40 each time.
With `NC(=O)C12CC3CC(C1)C(NC(=O)C1SCCN1S(=O)(=O)c1ccccc1F)C(C3)C2` (stereo in doubt; 8g (E)) [listing 1 of 2 here], the Activity with Mus musculus [3] was 18.1%; in the data set on Mus musculus [9] it was 28.2%; in [10] it was over 100 µM. Moreover, the inhibition in vivo at 20 mg/kg with Cynomolgus monkey [4] is 62%; in the data set on Cynomolgus monkey [11], 57%. For the same compound, the negative logarithm of the IC50 (pIC50) in [1] and in [2] was 8.52 throughout. Besides, in data set [5], the AUC(0-t) at 8 h came out at 1110 ng·h/mL. The inhibition in vivo at 40 mg/kg came out at 67% in the data set with Mus musculus [6] and 65% in the data set on Mus musculus [12]. In data set [7], this compound had a bioavailability of 32%. For the same compound, the inhibition at 10 µM against CYP2C19 was 25%; on CYP3A4, 21%; against CYP2D6, 0%; on CYP1A2, 0%. Moreover, in data set [8], the remaining at 0.5 h turned out to be 77%. Further, the apparent clearance CL/F in data set [13] is 48.3 mL/min/kg.
As for `NC(=O)C12CC3CC(C1)C(NC(=O)C1SCCN1S(=O)(=O)c1ccc(F)cc1)C(C3)C2` (stereo unspecified), the pIC50 in data set [1] was 7.57.
Turning to `NC(=O)C12CC3CC(C1)C(NC(=O)C1SCCN1S(=O)(=O)c1ccccc1)C(C3)C2` (stereo unspecified), the pIC50 in data set [1] is 6.07.
With `NC(=O)C12CC3CC(C1)C(NC(=O)[C@H]1SCCN1S(=O)(=O)c1ccccc1F)C(C3)C2` (stereo in doubt; 8g (R) (Z)), the pIC50 in data set [2] is 5.87.
`NC(=O)C12CC3CC(C1)C(NC(=O)C1SCCN1S(=O)(=O)c1ccccc1F)C(C3)C2` (stereo in doubt; 8g (E)) [listing 2 of 2 here] gave an inhibition in data set [14] of 0%.
Turning to `COc1ccc(S(=O)(=O)N2CCSC2C(=O)NC2C3CC4CC2CC(C(N)=O)(C4)C3)cc1` (stereo unspecified), the pIC50 in data set [1] was 6.77.
Compound `NC(=O)C12CC3CC(C1)C(NC(=O)C1SCCN1S(=O)(=O)c1ccccc1F)C(C3)C2` (mixture of isomers) showed a negative-log IC50 (pIC50) in [2] of 8.40.
On the same count and under the same terms, under `NC(=O)C12CC3CC(C1)C(NC(=O)[C@H]1SCCN1S(=O)(=O)c1ccccc1F)C(C3)C2` (stereo in doubt; 8g (R) (E)) stands 8.70.
As to `NC(=O)C12CC3CC(C1)C(NC(=O)C1SCCN1S(=O)(=O)c1ccc(Cl)c(Cl)c1)C(C3)C2` (stereo unspecified), in data set [8], the remaining at 0.5 h turned out to be 43%. The compound also registered an inhibition in [14] of 47%. The compound also had a pIC50 in data set [2] of 8.30.
For the compound `NC(=O)C12CC3CC(C1)C(NC(=O)[C@@H]1SCCN1S(=O)(=O)c1ccccc1F)C(C3)C2` (stereo in doubt; 8g (S) (E)), the negative-log IC50 (pIC50) in data set [2] is 7.92.
On to `Cc1ccc(S(=O)(=O)N2CCSC2C(=O)NC2C3CC4CC2CC(C(N)=O)(C4)C3)cc1` (stereo unspecified), for which the pIC50 in data set [1] is 7.24; in [2], 8.10. For the same compound, the inhibition in vivo at 40 mg/kg with Mus musculus [6] and in the data set with Mus musculus [12] was 51% in each case. The same compound registered a bioavailability in data set [7] of 16%. Further, the inhibition at 10 µM came out at 21% against CYP2C19, 24% at CYP3A4, 0% at CYP2D6 and 0% at CYP1A2. Besides, the remaining at 0.5 h in data set [8] came out at 53%. Besides, the inhibition in data set [14] amounted to 0%. This compound registered a Cmax in data set [15] of 650 ng/mL. The compound further showed a CL/F in data set [13] of 43.3 mL/min/kg.
Compound `NC(=O)C12CC3CC(C1)C(NC(=O)[C@@H]1SCCN1S(=O)(=O)c1ccccc1F)C(C3)C2` (stereo in doubt; 8g (S) (Z)) had a pIC50 in data set [2] of 4.41.

For the origin of these results see ChEMBL document CHEMBL1641412, “Synthesis and 11β hydroxysteroid dehydrogenase 1 inhibition of thiazolidine derivatives with an adamantyl group” (Bioorg Med Chem Lett, 2011).
